Data as given in ChEMBL document CHEMBL2424622, “Development of amino-pyrimidine inhibitors of c-Jun N-terminal kinase (JNK): kinase profiling guided optimization of a 1,2,3-benzotriazole lead” (Bioorg Med Chem Lett, 2013).

Legend:
[1] = system: T1, Receptor-type tyrosine-protein kinase FLT3 (Homo sapiens), P36888 [D835Y]; test: Competitive binding affinity to FLT3 D835Y mutant (unknown origin) at 10 uM in presence of ATP relative to control
T1 sequence (whole entry): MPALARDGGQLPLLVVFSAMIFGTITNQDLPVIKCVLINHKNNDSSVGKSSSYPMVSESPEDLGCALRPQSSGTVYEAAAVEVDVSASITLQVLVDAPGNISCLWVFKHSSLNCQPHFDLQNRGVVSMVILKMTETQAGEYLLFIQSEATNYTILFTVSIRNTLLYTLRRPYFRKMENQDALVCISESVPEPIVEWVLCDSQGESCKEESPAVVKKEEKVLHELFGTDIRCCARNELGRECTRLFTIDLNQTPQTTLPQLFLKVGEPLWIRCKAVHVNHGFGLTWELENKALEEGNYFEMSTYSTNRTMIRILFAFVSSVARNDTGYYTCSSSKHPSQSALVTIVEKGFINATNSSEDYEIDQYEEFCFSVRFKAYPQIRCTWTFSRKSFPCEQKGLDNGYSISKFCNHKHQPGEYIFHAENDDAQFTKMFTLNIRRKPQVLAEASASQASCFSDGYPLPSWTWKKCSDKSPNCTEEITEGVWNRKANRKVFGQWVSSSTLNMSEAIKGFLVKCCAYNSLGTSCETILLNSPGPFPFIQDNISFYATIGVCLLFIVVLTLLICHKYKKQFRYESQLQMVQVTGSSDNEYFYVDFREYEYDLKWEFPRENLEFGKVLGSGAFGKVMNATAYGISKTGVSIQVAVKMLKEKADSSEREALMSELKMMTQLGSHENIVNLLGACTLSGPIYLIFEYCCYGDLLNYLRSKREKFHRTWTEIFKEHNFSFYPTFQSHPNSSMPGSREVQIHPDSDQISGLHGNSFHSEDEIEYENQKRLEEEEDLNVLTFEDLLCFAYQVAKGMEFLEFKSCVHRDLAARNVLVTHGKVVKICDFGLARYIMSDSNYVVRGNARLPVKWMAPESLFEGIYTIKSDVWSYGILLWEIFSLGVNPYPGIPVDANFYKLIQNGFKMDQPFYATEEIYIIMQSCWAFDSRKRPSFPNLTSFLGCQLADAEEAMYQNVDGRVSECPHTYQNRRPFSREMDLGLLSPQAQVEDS

[2] = system: Tyrosine-protein kinase ABL1 (Homo sapiens), P00519 [Q252H]; test: Competitive binding affinity to ABL1 Q252H mutant (unknown origin) at 10 uM in presence of ATP relative to control
[3] = system: Epidermal growth factor receptor (Homo sapiens), P00533 [G719S]; test: Competitive binding affinity to EGFR G719S mutant (unknown origin) at 10 uM in presence of ATP relative to control
Epidermal growth factor receptor (Homo sapiens), P00533 [G719S], sequence (P00533 whole entry G719S): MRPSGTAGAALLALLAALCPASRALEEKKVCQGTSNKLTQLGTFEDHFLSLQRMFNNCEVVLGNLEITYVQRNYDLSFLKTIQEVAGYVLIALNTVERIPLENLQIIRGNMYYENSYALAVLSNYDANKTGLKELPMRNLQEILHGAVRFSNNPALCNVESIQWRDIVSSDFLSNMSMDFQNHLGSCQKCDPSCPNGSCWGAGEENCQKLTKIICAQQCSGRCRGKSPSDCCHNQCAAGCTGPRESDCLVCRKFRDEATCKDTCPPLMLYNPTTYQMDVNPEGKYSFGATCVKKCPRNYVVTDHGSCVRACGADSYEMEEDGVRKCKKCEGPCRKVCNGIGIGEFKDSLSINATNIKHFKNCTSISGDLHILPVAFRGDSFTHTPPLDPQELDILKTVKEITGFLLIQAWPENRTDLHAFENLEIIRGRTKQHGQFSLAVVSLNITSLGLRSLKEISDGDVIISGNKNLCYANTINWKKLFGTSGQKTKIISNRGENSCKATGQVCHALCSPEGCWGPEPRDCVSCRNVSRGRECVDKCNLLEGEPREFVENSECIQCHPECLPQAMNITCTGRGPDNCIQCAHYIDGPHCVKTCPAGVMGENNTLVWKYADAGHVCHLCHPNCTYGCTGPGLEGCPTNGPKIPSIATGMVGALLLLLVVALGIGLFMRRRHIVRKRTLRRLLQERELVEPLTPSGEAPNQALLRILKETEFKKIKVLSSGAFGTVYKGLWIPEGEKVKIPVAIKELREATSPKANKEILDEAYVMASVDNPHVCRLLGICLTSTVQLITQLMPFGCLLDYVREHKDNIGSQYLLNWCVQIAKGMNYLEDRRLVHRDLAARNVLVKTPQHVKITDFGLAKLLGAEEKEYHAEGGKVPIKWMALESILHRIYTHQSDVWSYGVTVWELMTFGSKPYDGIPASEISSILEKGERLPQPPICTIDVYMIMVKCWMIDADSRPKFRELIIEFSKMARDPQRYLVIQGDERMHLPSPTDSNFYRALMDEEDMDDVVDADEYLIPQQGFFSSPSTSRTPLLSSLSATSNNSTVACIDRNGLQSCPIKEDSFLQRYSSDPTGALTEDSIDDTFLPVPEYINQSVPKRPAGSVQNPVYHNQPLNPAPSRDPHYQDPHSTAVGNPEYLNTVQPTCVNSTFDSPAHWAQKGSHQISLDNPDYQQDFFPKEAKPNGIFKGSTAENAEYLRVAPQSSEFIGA
Outline: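 In vitro ATP-site competition binding assay, part of profiling against a diverse panel of 128 kinases. Each compound was tested at a single concentration of 10 µM. Kinome selectivity was summarized as S15 selectivity scores.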

[4] = target: T2, Mitogen-activated protein kinase 15 (Homo sapiens) (UniProt Q8TD08); test: Competitive binding affinity to ERK8 (unknown origin) at 10 uM in presence of ATP relative to control
T2 sequence (whole entry): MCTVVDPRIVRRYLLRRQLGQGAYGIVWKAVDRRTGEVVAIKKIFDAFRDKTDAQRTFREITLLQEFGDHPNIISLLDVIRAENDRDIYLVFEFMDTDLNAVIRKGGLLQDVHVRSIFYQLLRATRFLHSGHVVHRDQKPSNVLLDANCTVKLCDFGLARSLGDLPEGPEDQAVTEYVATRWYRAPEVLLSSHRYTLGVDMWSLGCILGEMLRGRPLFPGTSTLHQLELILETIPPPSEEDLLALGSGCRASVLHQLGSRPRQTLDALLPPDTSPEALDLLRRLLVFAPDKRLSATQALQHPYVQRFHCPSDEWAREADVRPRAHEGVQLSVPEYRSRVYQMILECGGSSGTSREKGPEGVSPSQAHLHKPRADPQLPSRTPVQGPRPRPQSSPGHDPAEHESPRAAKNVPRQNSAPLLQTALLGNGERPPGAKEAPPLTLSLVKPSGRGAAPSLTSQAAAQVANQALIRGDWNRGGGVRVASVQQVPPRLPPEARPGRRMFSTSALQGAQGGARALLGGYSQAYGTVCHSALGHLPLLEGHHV

inhibition [1] [%] | inhibition [2] [%] | inhibition [3] [%] | Structure (SMILES) | inhibition [4] [%]
100 | < 50 | < 50 | O[C@H]1CC[C@H](Nc2nccc(-c3n[nH]c4ccccc34)n2)CC1 | 
< 50 | < 50 | < 50 | O[C@H]1CC[C@H](Nc2nccc(-n3ccc4ccccc43)n2)CC1 | 91
99 | 74 | < 50 | O[C@H]1CC[C@H](Nc2nccc(-n3nnc4ccccc43)n2)CC1 | 99
100 | < 50 | < 50 | O[C@H]1CC[C@H](Nc2nccc(-n3ncc4ccccc43)n2)CC1 | 97
 |  |  | CS(=O)(=O)CCCOc1cccc2c1ccn2-c1ccnc(N[C@H]2CC[C@H](C(=O)N3CCC(O)CC3)CC2)n1 | > 85
